The data set is described as follows: Toxicity liver stage against HepG2, at 10uM. In kind it is cell-based. Set-up: test concentration 10 uM, cell line HepG2-A16-CD81EGFP. The note with it: human, HepG2-A16-CD81EGFP cells; read-out: INHIBITION
The method in brief:
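Uninfected HepG2-A16-CD81EGFP cells, 3 × 10^3 per well, 1536-well, plated on prespotted compound at 10 μM final, parasite-free screening media added to match infected plates; puromycin 10 μM positive, DMSO 0.5% negative; run in parallel with 48 h PbLuc assay at 37 °C, 5% CO2; viability by CellTiter-Glo luminescence, normalized to controls.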
As to `CC1c2cccn2CCN1C(=O)CCc1nc(C2CC2)no1` (stereo unspecified), the cytotoxicity at 10 µM was -2.13%.

`N#Cc1ccc(C(=O)NCCCNc2ccc(C(F)(F)F)cn2)cc1`: the cytotoxicity at 10 µM was -4.53%.

As to `CCc1cc(=O)[nH]c(-c2ccc(NC(C)COC)nc2)n1` (stereo unspecified), the cytotoxicity at 10 µM is -146%.

As to `CCC(C)(C)C(=O)N1C[C@@H]2C[C@@H](c3nnc(C)[nH]3)O[C@@H]2C1`, the cytotoxicity at 10 µM worked out at 4.79%.

For `Cn1ccnc1-c1nc(NC2CCCC2)ncc1-c1cccc(F)c1`, the cytotoxicity at 10 µM amounted to 14.1%.

With `CCN(C)C(=O)[C@H]1C[C@@](CC(C)C)(C(=O)OC)N(C)[C@H]1c1cccnc1`, the cytotoxicity at 10 µM was found to be 0.779%.

Consider `Cc1cc(C)cc(NCCC(=O)NC2CCN(C(=O)C3CC3)CC2)c1`, for which the cytotoxicity at 10 µM was found to be 2.4%.

Consider `CNC(=O)[C@@]12CCC3(CCN(S(=O)(=O)C4CC4)CC3)[C@@H]1CN(C(C)=O)C2`, for which the cytotoxicity at 10 µM was -0.201%.

`COCC(=O)NCc1cc(=O)n2c(n1)CN(Cc1ccsc1)CCC2`: the cytotoxicity at 10 µM worked out at 0.281%.

For the compound `CCOCC(O)CN1CCN(C(=O)c2ccc(C)nc2)CC1` (stereo unspecified), the cytotoxicity at 10 µM was 0.661%.

`Cc1ccc(-c2noc(CN3CCc4nn(C)c(=O)cc4C3)n2)cc1`: the cytotoxicity at 10 µM is -8.78%.

Consider `O=C(O)c1c(-c2cncnc2)ncc2c1CCN(Cc1ccco1)C2`, for which the cytotoxicity at 10 µM was -2.69%.

Turning to `O=C(NCCc1nccs1)c1cn(CCN2CCNCC2)nn1`, the cytotoxicity at 10 µM was -4.41%.

As for `COC(C(=O)NC1CCN(S(C)(=O)=O)CC1)c1ccccc1` (stereo unspecified), the cytotoxicity at 10 µM was -4.68%.

`COc1cccc2c1N(CC(=O)Nc1ccc(Cl)cn1)CCC2`: the cytotoxicity at 10 µM was found to be 64.9%.

As to `COc1cc(CN(Cc2ccccn2)CC(C)C)cc2c1OCO2`, the cytotoxicity at 10 µM was -16%.

Regarding `Cc1cc(C(=O)NCCN2CCCCC2C)nn1C(C)(C)C` (stereo unspecified), the cytotoxicity at 10 µM was determined as 1.57%.

As to `CCC(CC)(CC(=O)OC)NC(=O)Nc1nnc(-c2ccccn2)s1`, the cytotoxicity at 10 µM was -8.68%.

For `O=c1c(NCCNCCO)c(N2CCN(Cc3ccccc3)CC2)c1=O`, the cytotoxicity at 10 µM is -5.9%.

As to `CCN1CCc2cc(-c3cncn3CC(=O)NC(C)(C)C)ccc21`, the cytotoxicity at 10 µM was -18.9%.

As for `CCc1ncc(-c2cn(CCSc3ncn[nH]3)nn2)cn1`, the cytotoxicity at 10 µM is 1.41%.

As for `Cn1cc(CN2CCc3ccc(=O)n(CC4CC4)c3CC2)cn1`, the cytotoxicity at 10 µM is 3.24%.

For `CCc1noc(C(C)N2CCN(CC(=O)N3CCOCC3)CC2)n1` (stereo unspecified), the cytotoxicity at 10 µM worked out at 6.01%.

Consider `Cc1cccc(CN(Cc2ccc(C)o2)C2CC(C)(C)NC(C)(C)C2)n1`, for which the cytotoxicity at 10 µM is -2.42%.

With `CC(C)(C)C(O)CCNC(=O)c1ccc(F)cc1Cl` (stereo unspecified), the cytotoxicity at 10 µM is 0.0701%.

For the compound `CCOc1ccc(CN2C(=O)CC3(CCCC3)C2=O)nc1`, the cytotoxicity at 10 µM was -4.01%.

`Cc1cc(C)nc(C2CCN(C3CCOCC3)C2)n1` (stereo unspecified): the cytotoxicity at 10 µM came to 0.469%.

`COC(=O)C1CCN(C(=O)c2cccc(NS(C)(=O)=O)c2C)CC1`: the cytotoxicity at 10 µM was -6.71%.

With `Cn1nc(C2CCN(CC(=O)NC3CC3)CC2)n(-c2ccccc2)c1=O`, the cytotoxicity at 10 µM was -22.3%.

As to `Cc1nccn1-c1ccc(=O)n(CCNC(=O)c2cccs2)n1`, the cytotoxicity at 10 µM was -5.51%.

`CN(C)CCN(C(=O)Cc1ccc2c(c1)OCCO2)C1CCN(C)CC1`: the cytotoxicity at 10 µM is 2.16%.

Consider `CC(C)C(=O)NCC(=O)N(C)C1CCCN(C2Cc3ccccc3C2)C1` (stereo unspecified), for which the cytotoxicity at 10 µM is -7.79%.

For the compound `O=C1CN(Cc2cnc3c(-c4ccccc4)cnn3c2)CCCN1`, the cytotoxicity at 10 µM is 3.32%.

Turning to `c1cnnc(N2CCCC2CNc2cnc3ccccc3n2)c1` (stereo unspecified), the cytotoxicity at 10 µM turned out to be 1.53%.

Take `CC(C)(C)c1noc(CN2CCN(C(=O)c3ccco3)CC2)n1`: the cytotoxicity at 10 µM is -15.8%.

In the case of `FC(F)CN1CCC(NCc2ccc(-n3cccn3)nc2)CC1`, the cytotoxicity at 10 µM was determined as 10.6%.

As to `Cc1ccc(CN2CCC3(CC2)NC(=O)CC3c2ccncc2)cc1C` (stereo unspecified), the cytotoxicity at 10 µM came out at 3.75%.

Consider `CCC(NC(=O)C1CC1)c1ccccc1OCC(=O)N1CCCC1` (stereo unspecified), for which the cytotoxicity at 10 µM is -9.16%.

On to `Cc1cc(O)c(OCC(=O)/N=c2\[nH]c(C)c(C)s2)cn1`, for which the cytotoxicity at 10 µM is 8.6%.

As for `CCc1nnc2n1CCN(Cc1cccc3c1OCCO3)C2`, the cytotoxicity at 10 µM is -7.42%.

Regarding `Cc1nnc(C[C@@H]2COC[C@H]3CN(C(=O)C4=CCCC4)C[C@@H]23)o1`, the cytotoxicity at 10 µM is -5.86%.

As to `CSCC(=O)N1CCC(c2nccn2Cc2cscn2)CC1`, the cytotoxicity at 10 µM was -6.6%.

Take `O=C(NC1CCCC1)c1n[nH]c2c1CNCC2`: the cytotoxicity at 10 µM was 0.582%.

On to `CC(C)n1ccnc1CN1CCCN(C(=O)c2cnc[nH]2)CC1`, for which the cytotoxicity at 10 µM was -11.9%.

Take `COC1CCCN(C(=O)NCC(F)F)C1` (stereo unspecified): the cytotoxicity at 10 µM turned out to be 7.51%.

With `COC(CNC(=O)N1CCC(n2cncn2)CC1)c1ccccc1` (stereo unspecified), the cytotoxicity at 10 µM was found to be 4.33%.

On to `COc1cc2c(nn1)CCN(Cc1nnc(Cc3ccccc3)o1)C2`, for which the cytotoxicity at 10 µM amounted to 4.25%.

As for `COC(=O)CC1CN(Cc2ccn(-c3ccc(F)cc3)n2)CCO1` (stereo unspecified), the cytotoxicity at 10 µM was -7.83%.

Regarding `CN(C)CCN1CCOCC2(CCN(Cc3ccc[nH]3)CC2)C1`, the cytotoxicity at 10 µM stood at 0.626%.

Consider `COc1ccc(-c2cc3nc(CCNC(=O)CN(C)C)nn3cn2)cc1`, for which the cytotoxicity at 10 µM worked out at 1.98%.

For `Cc1nc2c(c(NCCc3nccs3)n1)CCN(CC1CC1)CC2`, the cytotoxicity at 10 µM was -1.38%.

As for `CCN(C)c1ncnc2c1CCN(C(=O)COC)CC2`, the cytotoxicity at 10 µM came out at 1.75%.

As to `O=C(c1ccccn1)N1Cc2nccn2CC(CN2CCOCC2)C1` (stereo unspecified), the cytotoxicity at 10 µM was found to be 2.16%.

Take `Cn1cc(N2CCC(NC(=O)c3ccccc3Cl)C2=O)cn1` (stereo unspecified): the cytotoxicity at 10 µM worked out at 4.35%.

As to `Cc1nnsc1C(=O)NCc1cccnc1N1CCCC(O)C1` (stereo unspecified), the cytotoxicity at 10 µM is 1.91%.

With `Cc1ccc(-n2nnnc2SCN2CCCCC2=O)cc1C`, the cytotoxicity at 10 µM is -46.6%.

As to `CN1C[C@@H](N)C[C@H]1C(=O)N1CCC(CCCc2ccccc2)CC1`, the cytotoxicity at 10 µM was -8.29%.

For `Cc1nc(CC(=O)N2CCc3nnc(N(C)C)cc3C2)cs1`, the cytotoxicity at 10 µM is -7.07%.

Turning to `CCc1noc(CN2CCN(C(=O)N(C)C)CC2)n1`, the cytotoxicity at 10 µM was -4.97%.

Regarding `O=C(CSCC1CC1)N1CCCC(c2nccn2Cc2ccncc2)C1` (stereo unspecified), the cytotoxicity at 10 µM was -13.3%.

As for `Cc1ncoc1C(=O)N1CCOC(Cc2ccccc2)C1` (stereo unspecified), the cytotoxicity at 10 µM stood at 2.23%.

Take `Cc1ccc2cc(C(=O)N3CCN(C(=O)c4ccoc4)CC3)[nH]c2c1`: the cytotoxicity at 10 µM was -43.6%.

As to `COCCN(C)C(=O)c1cc2c(s1)CCN2C(=O)C1CC1`, the cytotoxicity at 10 µM was -7.38%.

`COCCC(=O)N1CCc2nc(N3CCOCC3)nc(NC(C)C)c2C1`: the cytotoxicity at 10 µM was -108%.

With `Cc1ccc(NS(C)(=O)=O)c(C(=O)NCCC(=O)NC(C)C)c1`, the cytotoxicity at 10 µM is -0.141%.

Take `COC1CCN(c2ccc(F)cc2CN(C)CC(N)=O)CC1`: the cytotoxicity at 10 µM is -6.91%.

As for `Cc1nccc(N[C@H]2CN(C(=O)C3(C#N)CCOCC3)C[C@@H]2C(C)C)n1`, the cytotoxicity at 10 µM was determined as 9.81%.

Take `CN(Cc1ccsc1)C(=O)Cn1c(CS(C)(=O)=O)nc2ccccc21`: the cytotoxicity at 10 µM was 6.96%.

Consider `CN(CC(F)(F)F)C(=O)CNC(=O)Cc1ccccc1O`, for which the cytotoxicity at 10 µM was found to be 6.31%.

For `Cc1cc(C)c(CNC(=O)NCC(O)c2ccccc2)c(=O)[nH]1` (stereo unspecified), the cytotoxicity at 10 µM is -10%.

On to `Fc1ccc(-c2nc(CN3CCCC3Cn3cncn3)co2)cc1F` (stereo unspecified), for which the cytotoxicity at 10 µM was -5.58%.

`CCOCCCNC(=O)C(NC(=O)Cc1cccs1)c1ccc(C)cc1` (stereo unspecified): the cytotoxicity at 10 µM is 13.2%.

As for `CCOCCCNC(=O)c1nnn(Cc2ccccc2)c1OC`, the cytotoxicity at 10 µM worked out at 9.32%.

Turning to `Cc1ccc2c(c1)C(=O)NCC1(CCN(C(=O)c3scnc3C)CC1)O2`, the cytotoxicity at 10 µM was -17.3%.

With `COc1cccc(CNC(=O)N2CCN3CCNC(=O)C3C2)c1` (stereo unspecified), the cytotoxicity at 10 µM stood at 2.62%.

With `CC(NC(=O)NCCNc1cccc(F)c1C#N)c1cccs1` (stereo unspecified), the cytotoxicity at 10 µM was -1.31%.

With `CC1(c2ccccc2)CCCN(Cc2cncn2C2CC2)C1` (stereo unspecified), the cytotoxicity at 10 µM is -1.06%.

Regarding `CN(C)C(=O)N1CCC2(CCCN(CCOc3ccccc3)C2)C1` (stereo unspecified), the cytotoxicity at 10 µM was -0.537%.

Take `CCc1ccc(CC)c(NCc2cnc(N3CCOCC3)nc2)c1`: the cytotoxicity at 10 µM is 0.898%.

On to `Cc1cc(C(=O)N2CCCN(Cc3nccn3C(C)C)CC2)no1`, for which the cytotoxicity at 10 µM was -2.72%.

As to `CNC(=O)c1cc2c(nc1N(C)C)CCN(C)CC2`, the cytotoxicity at 10 µM is -149%.

As to `COc1ncccc1C(=O)N1CC[C@H]2C[C@H](c3ccncn3)O[C@@H]2C1`, the cytotoxicity at 10 µM turned out to be 9.4%.

On to `CN(Cc1cccc(F)c1)C(=O)CS(=O)(=O)Cc1ccc(Cl)c(Cl)c1`, for which the cytotoxicity at 10 µM is -4.67%.

Regarding `O=C(NCCc1ccccn1)[C@@]12CCO[C@@H]1CCN(c1ncccn1)C2`, the cytotoxicity at 10 µM came out at 4.26%.

Turning to `COc1ccc(CN2CCCC3(CCN(c4ccsc4)C3=O)C2)cc1` (stereo unspecified), the cytotoxicity at 10 µM is 6.92%.

`CCC(CN1CCCCC1)NC(=O)C1(c2ccc(F)cc2)CC1` (stereo unspecified): the cytotoxicity at 10 µM was determined as 1.69%.

For `Cc1c(CN(C)c2cc(C3CCCNC3)ncn2)[nH]c2ccccc12` (stereo unspecified), the cytotoxicity at 10 µM came out at 1.99%.

In the case of `Cc1ccsc1CCNC(=O)CCC(=O)NC1CCCC1`, the cytotoxicity at 10 µM is -2.98%.

As for `c1cc(CN2CCCC(c3noc(C4CC4)n3)C2)no1` (stereo unspecified), the cytotoxicity at 10 µM is -7.57%.

Regarding `CCCn1ccnc1-c1nccn1CCN(C)C`, the cytotoxicity at 10 µM is -1.04%.

For `O=C(C(c1ccccc1)N1CCc2cncnc2C1)N1CCCCC1` (stereo unspecified), the cytotoxicity at 10 µM was 1.26%.

In the case of `Cc1c(C(=O)NCCC(C)C)nnn1-c1cccc2c1CCN(C)C2`, the cytotoxicity at 10 µM was 1.31%.

On to `CN(Cc1cccnc1)[C@@H]1CN(Cc2nccn2C)[C@@H]2CCCO[C@H]12`, for which the cytotoxicity at 10 µM is -9.46%.

`CNC(=O)C1(c2cnccn2)CCCN1C(=O)c1cccc(C)n1` (stereo unspecified): the cytotoxicity at 10 µM is -18.6%.

On to `CN1CCC2(CC1)CN(C(=O)c1ccncc1)Cc1ccccc12`, for which the cytotoxicity at 10 µM was -86.3%.

Consider `CCOCCN1CCN(c2ccc(CN(C)C)cn2)CC1`, for which the cytotoxicity at 10 µM was -4.11%.

The values above are taken from ChEMBL document CHEMBL4513216, “Probing the Open Global Health Chemical Diversity Library for Multistage-Active Starting Points for Next-Generation Antimalarials” (ACS Infect Dis, 2020).
